# A selection: hits, their analogues and other compounds. The true share with any hit is near 3.1%.
# S100A4 inh HTS: blocks human S100A4 binding to myosin IIA peptide | P26447 | inhibition, % at 10.7 µM | S100A4/TAMRA-MyoIIA peptide fluorescence polarization | 0.14% of 360,000 active;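 active means mean inhibition of at least 70% across replicates, with every replicate also reaching that level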
#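 Test system: S100A4 monomer protein; Medium: HEPES pH 7.2 with CaCl2, KCl, NaCl, DTT, Triton; Probe or stimulus: TAMRA-labelled myosin IIA heavy-chain peptide probe, 5 nM; Doses: one dose per compound; Times: polarization read 5 min after assay mix addition, stable 5–60 min; Benchmarks: neutral control DMSO, positive control TFP.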
# rRNA inh HTS: selective bacterial rRNA inhibition in E. coli; E. coli WT GFP vs humanized-ribosome RFP mutants, fluorescence, 24 h; hits give low values; DMSO median 0, no signal -100; GFP signal change (wild-type ribosome), % (test concentration not listed); 1.6% of 350,000 active;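 active means significant combined selectivity score with lowered wild-type GFP, culture density cut under 30%, mutant RFP and density less affected; inactive means any of these conditions unmet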
# F508del corr: CFTR F508del correction in bronchial cells | 0.36% of 350,000 active | AID 720511 | CFBE cells, YFP halide quenching; stimulated with forskolin plus potentiator P3; % fluorescence drop versus neutral controls | activity (quench increase), % at 7.58 µM;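 active means mean added fluorescence quench of at least 8% versus neutral control, with both replicates also reaching 8%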;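 further: cells transiently co-express mutant CFTR-F508del with the halide-sensitive YFP; corrector assay measuring rescue of mutant channel to the surface after 24 h compound exposure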
# SIRT5 inh: sirtuin-5 (human) deacylase inhibition; Purified SirT5, succinyl-peptide AMC, trypsin-coupled fluorescence; inhibition, % at 15 µM; 1.1% of 330,000 active; AID 652115; in the data active means inhibition above about 15%
# ERAP1 HTS inh: inhibitors of human ERAP1 aminopeptidase | recombinant ERAP1, Leu-AMC fluorescence, 60 min | inhibition, % at 10.7 µM | 0.15% of 340,000 active | AID 652197;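 active means mean replicate inhibition of at least 30%, or all replicates individually reaching that 30% level; inactive means mean below 30% and not every replicate reaching it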;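 further: 0% = neutral control wells and 100% = L-leucinethiol positive control wells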
# Target sequence (Q9NZ08 whole entry, looked up): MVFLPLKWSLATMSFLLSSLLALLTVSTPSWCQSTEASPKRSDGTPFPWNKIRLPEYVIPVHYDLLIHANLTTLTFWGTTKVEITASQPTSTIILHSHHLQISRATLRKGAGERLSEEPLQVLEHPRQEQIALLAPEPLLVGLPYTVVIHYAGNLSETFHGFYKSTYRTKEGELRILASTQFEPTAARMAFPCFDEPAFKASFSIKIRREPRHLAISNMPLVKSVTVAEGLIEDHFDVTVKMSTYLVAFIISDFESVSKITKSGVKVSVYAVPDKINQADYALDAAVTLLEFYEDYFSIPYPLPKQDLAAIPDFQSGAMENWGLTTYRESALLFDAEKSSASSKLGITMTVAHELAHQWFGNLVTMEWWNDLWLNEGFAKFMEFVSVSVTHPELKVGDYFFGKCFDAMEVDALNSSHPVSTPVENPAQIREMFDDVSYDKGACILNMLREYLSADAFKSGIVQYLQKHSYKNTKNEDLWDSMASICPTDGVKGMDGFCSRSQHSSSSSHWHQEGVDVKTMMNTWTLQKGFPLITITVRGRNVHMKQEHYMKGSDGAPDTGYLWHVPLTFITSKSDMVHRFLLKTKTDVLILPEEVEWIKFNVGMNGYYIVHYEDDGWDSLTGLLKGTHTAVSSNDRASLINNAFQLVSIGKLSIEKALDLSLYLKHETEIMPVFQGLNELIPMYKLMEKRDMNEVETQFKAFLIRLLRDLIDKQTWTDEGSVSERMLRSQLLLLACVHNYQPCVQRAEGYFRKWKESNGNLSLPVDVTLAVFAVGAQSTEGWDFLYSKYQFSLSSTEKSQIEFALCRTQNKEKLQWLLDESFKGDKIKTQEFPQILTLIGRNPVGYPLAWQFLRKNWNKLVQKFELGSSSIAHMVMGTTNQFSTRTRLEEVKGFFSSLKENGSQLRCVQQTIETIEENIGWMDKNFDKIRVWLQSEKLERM
# Active calls of the source: *; . = no result shown; ! = a repeat was not active.
SMILES,S100A4 inh HTS,rRNA inh HTS,F508del corr,SIRT5 inh,ERAP1 HTS inh
C[C@H](CO)N1C[C@H](C)[C@@H](CN(C)S(=O)(=O)c2ccc3ccccc3c2)OCc2cnnn2CCCC1=O,-3,3,1,21*!,-3
COCC(=O)N1C[C@@H]2[C@H](c3ccccc31)[C@H](CO)N2C(=O)NC(C)C,4,-1,3,7,-1
CC(C)C(=O)Nc1ccc2c(c1)C(=O)N(C)[C@H]1CC[C@H](CC(=O)Nc3ccccc3)O[C@@H]1CO2,1,-5,1,3,1
COc1ccc(/C=C/c2nc3ccccc3c(=O)n2-c2cccc(C(=O)O)c2)cc1,-19,-1,-2,18*,-5
COc1cc(SC)ccc1C(=O)Nc1nccs1,2,-25*,3,5,-1
COCCOC(=O)N1C(=O)[C@@]2(c3ccccc31)[C@H](C(=O)N1CCN(c3ncccn3)CC1)[C@H]1C(=O)O[C@H](c3ccccc3)[C@H](c3ccccc3)N1[C@@H]2c1ccccc1OCCO,-6,.,0,16*,0
CCN(CC)CC(=O)Nc1cccc(S(=O)(=O)N2CCCC2)c1,2,2,0,1,.
COCCNC(=O)c1onc(CSc2cccc(OC)c2)c1C(=O)NCCOC,-4,3,0,22*,0
CCS(=O)(=O)NCC[C@@H]1CC[C@@H](NC(=O)C2CC2)[C@@H](CO)O1,5,1,0,-5,-4
COc1cc(CNc2ccc(N3CCN(C(C)=O)CC3)cc2)ccc1OCc1ccc(F)cc1,-8,-27*,-2,-2,-2
COc1ccc(S(=O)(=O)Nc2ccc3c(c2)C(=O)N([C@H](C)CO)C[C@H](C)[C@H](CN(C)C(=O)Nc2ccccc2)OCCCC[C@H](C)O3)cc1,108*,-1,-2,1,4
CCCN1[C@H](C(=O)NCC2CC2)[C@@H](CO)[C@@H]2Cn3c(ccc(-c4ccccc4)c3=O)[C@@H]21,0,-3,0,2,-1
CC(=O)CCc1oc2ccccc2c1-c1ccccc1,1,-34*,0,1,3
CC(C)C(=O)Nc1ccc2c(c1)C(=O)N(C)[C@H]1CC[C@H](CC(=O)Nc3cccc(F)c3)O[C@@H]1CO2,78*,-1,-3,-1,-1
C[C@H]1CN([C@@H](C)CO)C(=O)Cc2cc(NC(=O)Cc3ccccc3)ccc2O[C@H]1CN(C)C,5,1,2,0,-2
FC(F)(F)c1cnc(N2CCN(C(=S)NCc3ccccc3)CC2)c(Cl)c1,0,-9,-1,-4,-1
CCN1CCN(c2cc(C)c3cc(NC(=O)CCC(=O)Nc4ccc(OC)c(OC)c4)ccc3n2)CC1,-1,11,4,-3,-2
C/C(=N\NC(=O)c1ccc2c(c1)OCO2)c1ccc2c(c1)OCO2,-1,9,0,1,-3
O=C(O)/C=C/c1ccc(S(=O)(=O)Nc2ccc(OCc3ccccc3)cc2)cc1,28,-24*,-3,-5,1
Cc1cc(C(=O)c2ccccc2)cc(C)c1O,1,8,11*,.,1
Cn1c(C(C(=O)NCC2CCCO2)N(CCc2ccccc2)C(=O)Cn2nnc3ccccc32)nc2ccccc21 (stereo not given),1,-22*,1,2,-2
COc1ccc(CN(C)C[C@H]2OCCCC[C@H](C)Oc3ccc(NC(=O)Nc4ccc(C(F)(F)F)cc4)cc3C(=O)N([C@H](C)CO)C[C@H]2C)cc1,2,6,8.7*,12,-1
O=S(=O)(N/N=C1/CC(c2ccccc2)Oc2ccccc21)c1ccccc1 (stereo not given),-8,-12*,1,.,3
Cc1cc(-c2cccc([N+](=O)[O-])c2)nc2ccccc12,1,-1,-1,-7,2
COc1ccc(S(=O)(=O)Nc2ccc3c(c2)C(=O)N([C@@H](C)CO)C[C@H](C)[C@@H](CN(C)C(=O)Nc2ccc4c(c2)OCO4)OCCCC[C@H](C)O3)cc1,4,-2,-2,-2,-2
SMILES,S100A4 inh HTS,rRNA inh HTS,F508del corr,SIRT5 inh,ERAP1 HTS inh
CS(=O)(=O)c1ccc(C(=O)N2CCN(C(=O)c3ccco3)CC2)cc1,0,7,-5,-3,-2
CC(Oc1ccccc1)C(=O)Nc1nnc(S(=O)(=O)N2CCCCC2)s1 (stereo not given),0,-3,1,1,-1
Cc1cc(C(=O)Nc2cccc3c2O[C@@H](CN(C)Cc2ccc4c(c2)OCO4)[C@H](C)CN([C@H](C)CO)C3=O)n(C)n1,-1,-1,1,0,0
COc1ccc(S(=O)(=O)N(C)C[C@@H]2OCCCC[C@@H](C)Oc3ccc(NS(=O)(=O)c4cccs4)cc3C(=O)N([C@@H](C)CO)C[C@H]2C)cc1,11,-4,-2,2,2
C[C@@H]1CN([C@@H](C)CO)C(=O)c2cc(NC(=O)Cc3cn(C)c4ccccc34)ccc2O[C@H]1CN(C)Cc1ccc(Cl)c(Cl)c1,-7,0,6,26*,-1
CCCC#Cc1ccc2c(c1)O[C@H](CN(C)C(=O)c1ccccc1F)[C@H](C)CN([C@H](C)CO)S2(=O)=O,18,-6,-2,18*,3
Cc1ccc(S(=O)(=O)Nc2ccc3c(c2)C(=O)N([C@@H](C)CO)C[C@@H](C)[C@@H](CN(C)Cc2ccc(-c4ccccc4)cc2)O3)cc1,0,-3,0,17*,-2
Fc1ccc(CSc2nnc(-c3ccncc3)o2)cc1,-2,5,0,-2,5
CCCC#Cc1cnc2c(c1)C(=O)N([C@H](C)CO)C[C@@H](C)[C@@H](CN(C)Cc1ccncc1)O2,4,1,.,3,-2
O=C(COC(=O)/C=C/c1ccc(S(=O)(=O)N2CCOCC2)cc1)NCc1ccc(Cl)cc1,5,17,1,25*,0
C[C@H](CO)N1C[C@H](C)[C@H](CN(C)S(=O)(=O)c2ccc(F)cc2)Oc2cc(C#Cc3ccncc3)ccc2S1(=O)=O,-4,-2,3,0,2
COc1ccc(CN2C[C@H](O)COC[C@@H]3O[C@@H](CC(=O)N(C)C)CC[C@H]32)cc1,94*,7,0,9,-1
CN(C)CCNc1ccc2nnn3c4ccc(O)cc4c(=O)c1c23,1,-26,4,1,1
Cc1ccc(/C=C2\C(=N)N3N=C(CC(=O)N4CCCCC4)SC3=NC2=O)cc1,-2,19,3,3,0
